Results: ChEMBL document CHEMBL1123371, “5-HT1 and 5-HT2 binding characteristics of some quipazine analogues” (J Med Chem, 1986)
The source made the active and inactive calls. The rule behind the calls is not given here.

Experiments:
[1] = Displacement of [3H]5-HT from 5-hydroxytryptamine 1 receptor of rat cortical membrane homogenates
[2] = target: Serotonin 2 (5-HT2) receptor (Rattus norvegicus, UniProt P30994+P08909+P14842); assay: Displacement of [3H]ketanserin from 5-hydroxytryptamine 2 receptor of rat cortical membrane homogenates
Rattus norvegicus [3] = assay: Stimulus generalization studies in TFMPP trained animals and the number of animals responding /number to receive dose of drug was determined at dose of 1.0 mg/kg; 10/10; assay type: functional
Rattus norvegicus [4] = assay: Compound was evaluated in stimulus generalization studies in DOM trained animals and the number of animals responding /number to receive dose of drug at dose of 2.2 mg/kg; 2/5; assay type: functional
How it was run: (§1)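 Male Sprague-Dawley rats (n = 10) trained to discriminate 1.0 mg/kg DOM HCl from saline on a two-lever operant task, VI 15-s food reinforcement. Test doses were given ip in random order, 15 min pre-session, with at least three training sessions between tests. Responding was scored in a 2.5-min extinction session. Rats with fewer than five total responses were counted as disrupted.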

Rattus norvegicus [5] = assay: Compound was evaluated in tests of stimulus generalization using animals trained to discriminate DOM from saline, and the mean responses per min at dose of 2.0 mg/kg; assay type: functional; how it was run: as §1
Rattus norvegicus [6] = assay: Compound was evaluated in tests of stimulus generalization using animals trained to discriminate DOM from saline, and the mean responses per min at dose of 2.5 mg/kg; assay type: functional; how it was run: as §1
Rattus norvegicus [7] = assay: Compound was evaluated in stimulus generalization studies in DOM trained animals and the number of animals responding /number to receive dose of drug at dose of 0.5 mg/kg; 3/3; assay type: functional; how it was run: as §1
Rattus norvegicus [8] = assay: Compound was evaluated in tests of stimulus generalization using animals trained to discriminate DOM from saline, and the drug appropriate responding at dose of 3.0 mg/kg; Not responding; assay type: functional, organism-based; design: dose 3 mg/kg; how it was run: as §1
Rattus norvegicus [9] = assay: Compound was evaluated in stimulus generalization test using animals trained to discriminate TFMPP from saline, and the mean responses per min at dose of 2.5 mg/kg; assay type: functional
How it was run: (§2)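 Male Sprague-Dawley rats (n = 6) trained to discriminate 0.5 mg/kg TFMPP HCl from saline on a two-lever operant task, VI 15-s food reward. Challenge doses were given ip in random order 15 min before a 2.5-min extinction test, with at least three training sessions between tests. Fewer than five total responses was scored as disruption.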

Rattus norvegicus [10] = assay: Stimulus generalization studies in TFMPP trained animals and the number of animals responding /number to receive dose of drug was determined at dose of 0.5 mg/kg; 3/3; assay type: functional; how it was run: as §2
Rattus norvegicus [11] = assay: Compound was evaluated in stimulus generalization test using animals trained to discriminate TFMPP from saline, and the drug appropriate responding at dose of 0.5 mg/kg; assay type: functional; how it was run: as §2
Rattus norvegicus [12] = assay: Compound was evaluated in tests of stimulus generalization using animals trained to discriminate DOM from saline, and the drug appropriate responding at dose of 0.5 mg/kg; assay type: functional; how it was run: as §1
Rattus norvegicus [13] = assay: Stimulus generalization studies in TFMPP trained animals and the number of animals responding /number to receive dose of drug was determined at dose of 2.5 mg/kg; 5/5; assay type: functional; how it was run: as §2
Rattus norvegicus [14] = assay: Compound was evaluated in tests of stimulus generalization using animals trained to discriminate DOM from saline, and the drug appropriate responding at dose of 2.5 mg/kg; assay type: functional; how it was run: as §1
Rattus norvegicus [15] = assay: Compound was evaluated in tests of stimulus generalization using animals trained to discriminate DOM from saline, and the mean responses per min at dose of 0.5 mg/kg; assay type: functional; how it was run: as §1
Rattus norvegicus [16] = assay: Compound was evaluated in stimulus generalization test using animals trained to discriminate TFMPP from saline, and the mean responses per min at dose of 1.0 mg/kg; assay type: functional; how it was run: as §2
Rattus norvegicus [17] = assay: Compound was evaluated in stimulus generalization studies in DOM trained animals and the number of animals responding /number to receive dose of drug at dose of 3.0 mg/kg; 1/4; assay type: functional; how it was run: as §1
Rattus norvegicus [18] = assay: Compound was evaluated in stimulus generalization studies in DOM trained animals and the number of animals responding /number to receive dose of drug at dose of 2.7 mg/kg; 1/4; assay type: functional; how it was run: as §1
Rattus norvegicus [19] = assay: Compound was evaluated in stimulus generalization test using animals trained to discriminate TFMPP from saline, and the mean responses per min at dose of 0.5 mg/kg; assay type: functional; how it was run: as §2
Rattus norvegicus [20] = assay: Compound was evaluated in stimulus generalization studies in DOM trained animals and the number of animals responding /number to receive dose of drug at dose of 2.5 mg/kg; 3/6; assay type: functional; how it was run: as §1
Rattus norvegicus [21] = species: Rattus norvegicus; assay: Compound was tested for the doses at which the animals would be expected to make approximately 50% of their responses on the DOM-appropriate lever; assay type: functional
How it was run: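 DOM-trained rats (1.0 mg/kg DOM HCl vs saline, two-lever, VI 15 s, food) were given ip doses 15 min before a 2.5-min extinction session. Where >80% of responses fell on the DOM lever (generalization), the dose expected to give about 50% DOM-lever responding was calculated from dose–response data and reported with 95% confidence limits.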

Rattus norvegicus [22] = assay: Compound was evaluated in tests of stimulus generalization using animals trained to discriminate DOM from saline, and the drug appropriate responding at dose of 2.0 mg/kg; assay type: functional; how it was run: as §1
Rattus norvegicus [23] = assay: Compound was evaluated in stimulus generalization studies in DOM trained animals and the number of animals responding /number ot receive dose of drug at dose of 2.0 mg/kg; 3/4; assay type: functional; how it was run: as §1
Rattus norvegicus [24] = assay: Stimulus generalization studies in TFMPP trained animals and the number of animals responding /number to receive dose of drug was determined at dose of 1 mg/kg; 3/4; assay type: functional; how it was run: as §2
Rattus norvegicus [25] = assay: Compound was evaluated in stimulus generalization test using animals trained to discriminate TFMPP from saline, and the drug appropriate responding at dose of 2.5 mg/kg; assay type: functional; how it was run: as §2
Rattus norvegicus [26] = assay: Compound was evaluated in stimulus generalization test using animals trained to discriminate TFMPP from saline, and the drug appropriate responding at dose of 1.0 mg/kg; assay type: functional; how it was run: as §2
Rattus norvegicus [27] = assay: Compound was evaluated in tests of stimulus generalization using animals trained to discriminate DOM from saline, and the drug appropriate responding at dose of 2.7 mg/kg; Not responding; assay type: functional, organism-based; design: dose 2.7 mg/kg; how it was run: as §1
Rattus norvegicus [28] = assay: Compound was evaluated in tests of stimulus generalization using animals trained to discriminate DOM from saline, and the drug appropriate responding at dose of 2.2 mg/kg; Not responding; assay type: functional, organism-based; design: dose 2.2 mg/kg; how it was run: as §1
Rattus norvegicus [29] = assay: Compound was evaluated in stimulus generalization test using animals trained to discriminate TFMPP from saline, and the drug appropriate responding at dose of 4.0 mg/kg; Not responding; assay type: functional, organism-based; design: dose 4 mg/kg; how it was run: as §2
Rattus norvegicus [30] = assay: Compound was evaluated in stimulus generalization studies in DOM trained animals and the number of animals responding /number ot receive dose of drug at dose of 3.5 mg/kg; 4/4; assay type: functional; how it was run: as §1
Rattus norvegicus [31] = assay: Compound was evaluated in tests of stimulus generalization using animals trained to discriminate DOM from saline, and the drug appropriate responding at dose of 5.0 mg/kg; assay type: functional; how it was run: as §1
Rattus norvegicus [32] = assay: Compound was evaluated in stimulus generalization studies in DOM trained animals and the number of animals responding /number ot receive dose of drug at dose of 2.5 mg/kg; 4/4; assay type: functional; how it was run: as §1
Rattus norvegicus [33] = assay: Compound was evaluated in tests of stimulus generalization using animals trained to discriminate DOM from saline, and the drug appropriate responding at dose of 3.5 mg/kg; assay type: functional; how it was run: as §1
Rattus norvegicus [34] = assay: Compound was evaluated in tests of stimulus generalization using animals trained to discriminate DOM from saline, and the drug appropriate responding at dose of 0.6 mg/kg; assay type: functional; how it was run: as §1
Rattus norvegicus [35] = assay: Compound was evaluated in tests of stimulus generalization using animals trained to discriminate DOM from saline, and the mean responses per min at dose of 5.0 mg/kg; assay type: functional; how it was run: as §1
Rattus norvegicus [36] = assay: Compound was evaluated in stimulus generalization test using animals trained to discriminate TFMPP from saline, and the drug appropriate responding at dose of 3.0 mg/kg; assay type: functional; how it was run: as §2
Rattus norvegicus [37] = assay: Stimulus generalization studies in TFMPP trained animals and the number of animals responding /number to receive dose of drug was determined at dose of 3.5 mg/kg; 2/3; assay type: functional
Rattus norvegicus [38] = assay: Compound was evaluated in stimulus generalization test using animals trained to discriminate TFMPP from saline, and the mean responses per min at dose of 3.0 mg/kg; assay type: functional; how it was run: as §2
Rattus norvegicus [39] = assay: Stimulus generalization studies in TFMPP trained animals and the number of animals responding /number to receive dose of drug was determined at dose of 4.0 mg/kg; 0/3; assay type: functional
Rattus norvegicus [40] = assay: Stimulus generalization studies in TFMPP trained animals and the number of animals responding /number to receive dose of drug was determined at dose of 3 mg/kg; 2/3; assay type: functional
Rattus norvegicus [41] = assay: Compound was evaluated in stimulus generalization studies in DOM trained animals and the number of animals responding /number ot receive dose of drug at dose of 0.6 mg/kg; 3/3; assay type: functional; how it was run: as §1
Rattus norvegicus [42] = assay: Compound was evaluated in stimulus generalization test using animals trained to discriminate TFMPP from saline, and the drug appropriate responding at dose of 3.5 mg/kg; assay type: functional; how it was run: as §2
Rattus norvegicus [43] = assay: Compound was evaluated in stimulus generalization test using animals trained to discriminate TFMPP from saline, and the mean responses per min at dose of 3.5 mg/kg; assay type: functional; how it was run: as §2
Rattus norvegicus [44] = assay: Compound was evaluated in tests of stimulus generalization using animals trained to discriminate DOM from saline, and the mean responses per min at dose of 3.5 mg/kg; assay type: functional; how it was run: as §1
Rattus norvegicus [45] = assay: Compound was evaluated in tests of stimulus generalization using animals trained to discriminate DOM from saline, and the mean responses per min at dose of 0.6 mg/kg; assay type: functional; how it was run: as §1
Rattus norvegicus [46] = assay: Compound was evaluated in stimulus generalization studies in DOM trained animals and the number of animals responding /number ot receive dose of drug at dose of 5.0 mg/kg; 3/4; assay type: functional; how it was run: as §1
Rattus norvegicus [47] = assay: Stimulus generalization studies in TFMPP trained animals and the number of animals responding /number to receive dose of drug was determined at dose of 1 mg/kg; 3/3; assay type: functional; how it was run: as §2

COc1cccc2ccc(N)nc12
Ki [1]: 10.4 µM
Ki [2]: 35 µM

COc1cccc2ccc(N3CCCCC3)nc12
Ki [1]: 33 µM
Ki [2]: 71 µM

COc1cc(CC(C)N)c(OC)cc1C (centres undefined) [DOM]
Activity (Rattus norvegicus [3]): 10

c1ccc2c(N3CCNCC3)cccc2c1
Activity (Rattus norvegicus [4]): 2
Mean response/min (Rattus norvegicus [5]): 8.8
Mean response/min (Rattus norvegicus [6]): 2.6
Activity (Rattus norvegicus [7]): 3
Drug responding (Rattus norvegicus [8]): inactive
Mean response/min (Rattus norvegicus [9]): 16.4
Ki [1]: 0.005 µM
Activity (Rattus norvegicus [10]): 3
Drug responding (Rattus norvegicus [11]): 15%
Drug responding (Rattus norvegicus [12]): 14%
Activity (Rattus norvegicus [13]): 5
Drug responding (Rattus norvegicus [14]): 37%
Mean response/min (Rattus norvegicus [15]): 18
Ki [2]: 0.018 µM
Mean response/min (Rattus norvegicus [16]): 17.3
Activity (Rattus norvegicus [17]): 1
Activity (Rattus norvegicus [18]): 1
Mean response/min (Rattus norvegicus [19]): 19.1
Activity (Rattus norvegicus [20]): 3
ED50 (Rattus norvegicus [21]): 1 mg/kg
Drug responding (Rattus norvegicus [22]): 7%
Activity (Rattus norvegicus [23]): 3
Activity (Rattus norvegicus [24]): 3
Drug responding (Rattus norvegicus [25]): 96%
Drug responding (Rattus norvegicus [26]): 41%
Drug responding (Rattus norvegicus [27]): inactive
Drug responding (Rattus norvegicus [28]): inactive

c1ccc2cc(N3CCNCC3)ccc2c1
Drug responding (Rattus norvegicus [29]): inactive
Activity (Rattus norvegicus [30]): 4
Mean response/min (Rattus norvegicus [6]): 16.8
Drug responding (Rattus norvegicus [31]): 88%
Ki [1]: 0.265 µM
Activity (Rattus norvegicus [32]): 4
Drug responding (Rattus norvegicus [14]): 33%
Ki [2]: 0.07 µM
Mean response/min (Rattus norvegicus [16]): 20.6
Drug responding (Rattus norvegicus [33]): 71%
Drug responding (Rattus norvegicus [34]): 3%
Mean response/min (Rattus norvegicus [35]): 8.7
Drug responding (Rattus norvegicus [36]): 12%
Activity (Rattus norvegicus [37]): 2
Mean response/min (Rattus norvegicus [38]): 7
Activity (Rattus norvegicus [39]): 0
ED50 (Rattus norvegicus [21]): 2.9 mg/kg
Activity (Rattus norvegicus [40]): 2
Activity (Rattus norvegicus [41]): 3
Drug responding (Rattus norvegicus [42]): 25%
Mean response/min (Rattus norvegicus [43]): 7
Mean response/min (Rattus norvegicus [44]): 8
Drug responding (Rattus norvegicus [26]): 6%
Mean response/min (Rattus norvegicus [45]): 16.1
Activity (Rattus norvegicus [46]): 3
Activity (Rattus norvegicus [47]): 3

NC1CCc2ccccc2C1 (centres undefined)
Ki [1]: 0.38 µM
Ki [2]: 11.1 µM

Nc1cnc2ccccc2c1
Ki [1]: 56 µM
Ki [2]: > 300 µM

CCCN(CCC)c1ccc2cccc(OC)c2n1
Ki [1]: 45 µM
Ki [2]: 50 µM
